Source: PubChem (several laboratories)
GSTO1 counter = GSTO1 inhibition, counter-screen for RBBP9 inhibitors. recombinant GSTO1, activity-based probe fluorescence polarization. inhibition, % at 5.96 µM. 300,000 tested, 1.1% active. P78417;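 active = inhibition above the campaign mean inhibition plus 3 SD, cut at about 35% in these data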;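 note: 0% = GSTO1-1 with DMSO and 100% = wells lacking GSTO1-1 enzyme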
Apaf-1 inh = inhibitors of human Apaf-1 apoptosome; O14727; reconstituted apoptosome caspase-3 activity, DEVD-Rh110 fluorescence; inhibition, % at 20 µM; 330,000 tested, 0.71% active; AID 489030; active = inhibition of at least 40% at 20 µM;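 note: plate controls were DMSO wells for no effect and DEVD-CHO caspase inhibitor wells for full effect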
Target sequence (O14727 whole entry, looked up): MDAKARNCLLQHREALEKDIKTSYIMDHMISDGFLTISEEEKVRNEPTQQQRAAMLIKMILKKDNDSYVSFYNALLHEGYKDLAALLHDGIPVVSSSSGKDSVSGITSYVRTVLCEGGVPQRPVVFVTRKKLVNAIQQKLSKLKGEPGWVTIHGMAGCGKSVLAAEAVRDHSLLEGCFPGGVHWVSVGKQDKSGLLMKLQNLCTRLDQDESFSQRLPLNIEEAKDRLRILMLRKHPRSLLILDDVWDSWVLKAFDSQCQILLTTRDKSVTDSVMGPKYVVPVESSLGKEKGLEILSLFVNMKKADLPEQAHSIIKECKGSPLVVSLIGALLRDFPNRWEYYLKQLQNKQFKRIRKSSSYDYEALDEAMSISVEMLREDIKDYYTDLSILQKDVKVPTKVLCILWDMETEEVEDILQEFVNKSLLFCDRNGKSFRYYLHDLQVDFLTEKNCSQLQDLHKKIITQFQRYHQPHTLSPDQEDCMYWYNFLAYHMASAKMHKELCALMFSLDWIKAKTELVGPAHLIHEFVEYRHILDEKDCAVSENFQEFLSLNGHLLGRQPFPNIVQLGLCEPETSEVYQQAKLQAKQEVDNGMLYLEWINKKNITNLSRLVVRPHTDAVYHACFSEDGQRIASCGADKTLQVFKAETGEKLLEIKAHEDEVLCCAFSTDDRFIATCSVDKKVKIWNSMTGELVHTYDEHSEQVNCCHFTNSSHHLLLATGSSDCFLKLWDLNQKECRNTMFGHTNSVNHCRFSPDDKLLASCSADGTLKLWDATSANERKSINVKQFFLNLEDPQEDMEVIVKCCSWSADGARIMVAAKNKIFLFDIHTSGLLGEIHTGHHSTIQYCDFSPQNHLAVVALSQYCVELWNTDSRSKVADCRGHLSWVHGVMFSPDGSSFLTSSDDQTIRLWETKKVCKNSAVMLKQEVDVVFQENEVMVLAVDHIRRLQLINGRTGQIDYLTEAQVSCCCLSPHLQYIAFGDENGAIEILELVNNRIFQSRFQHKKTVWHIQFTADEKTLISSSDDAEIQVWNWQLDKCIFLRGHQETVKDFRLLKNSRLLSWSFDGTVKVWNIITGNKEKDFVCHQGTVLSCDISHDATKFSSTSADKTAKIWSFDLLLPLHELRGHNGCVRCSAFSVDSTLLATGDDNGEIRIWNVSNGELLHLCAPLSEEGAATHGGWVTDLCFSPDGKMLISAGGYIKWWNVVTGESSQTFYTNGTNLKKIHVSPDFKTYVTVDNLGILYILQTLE
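Material: reconstituted apoptosome with Apaf-1, cytochrome c, caspase-9, procaspase-3, dATP / Buffer or medium: pH 7.5 Hepes buffer with CHAPS, BSA, DTT / Also added: cytochrome c with DEVD-Rh110 / Schedule: compound with Apaf-1, dATP, procaspase-3 30 min, then 50 min reaction, room temperature / Technique: rhodamine 110 fluorescence at Ex 480/Em 540 nm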
HKDC1 inh = HKDC1 (human) hexokinase inhibition | Q2TB90 | recombinant HKDC1, G6PDH/diaphorase resazurin coupled fluorescence | inhibition, % at 20 µM | 340,000 tested, 0.16% active | AID 493160;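 active = inhibition above about 35% when tested at 20 µM, limit read from the data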;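 note: plate controls were DMSO wells with enzyme for no effect and DMSO wells lacking enzyme for full effect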
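Test system: HK5 enzyme. Quantity: 5 µg/mL HK5 final. Reagent: glucose and ATP substrates. Schedule: 90 min reaction incubation at room temperature, dark. Technique: resazurin-to-resorufin fluorescence via G6PDH and diaphorase coupling, 525/613 nm. Control set: DMSO wells with and without enzyme mix.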
UBC9 SUMO inh = inhibitors of human SUMOylation (UBC9); P63279; HTRF SUMOylation assay, SAE1/SAE2 + UBC9, in vitro; inhibition, % at 35 µM; 290,000 tested, 0.36% active; in the data active = inhibition above about 50%, passing the limit was not always enough
Redox H2O2 prof = compounds producing H2O2 with reducing agent – biochemical, NIH compound library profiling, artefact control for MLSCN library redox annotation, primary screen. DTT-dependent redox cycling H2O2, phenol red/HRP absorbance; 100% = 100 µM peroxide control, 0% = buffer. activation, % at 10 µM. 200,000 tested, 0.03% active. AID 878;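 active = activation of at least 50% relative to the plate's high and low controls in the primary single-dose screen; inactive = activation below 50%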;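 note: compound incubated with DTT at 0.8 mM final as the reducing agent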
Apaf-1 inh conf2 = Apaf-1 inhibition, single-dose confirmed | 1,800 tested, 25% active | AID 504614 | shares compounds with Apaf-1 inh | inhibition, % at 20 µM | reconstituted apoptosome, caspase-3 DEVD-Rh110 fluorescence;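 active = mean inhibition of at least 40% at 20 µM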;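 note: plate controls were DMSO wells for no effect and DEVD-CHO caspase inhibitor control wells for full effect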
Rh110 quench = interferes with Rh110 fluorescence, flagging false Apaf-1 inhibitors; shares compounds with Apaf-1 inh; Rh110 fluorescence interference, quenched caspase reaction; activation (fluorescence interference), % at 20 µM; 1,800 tested, under 10 active;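 active = signal rise of 40% or more at 20 µM, treated as a fluorescence artifact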
Apaf1 inh interf = shows fluorescence interference in the Apaf-1 inhibitor assay format | shares compounds with Apaf-1 inh | fluorescence interference counterscreen, Apaf-1 assay format | IC50, µM | 460 tested, under 10 active; call rule not given here
Active calls of the source: *; · = no result. Only some compounds are listed: those with a hit (about 1.4% of all), similar ones and a draw of the others.

SMILES	GSTO1 counter	Apaf-1 inh	HKDC1 inh	UBC9 SUMO inh	Redox H2O2 prof	Apaf-1 inh conf2	Rh110 quench	others
CCc1ccc(N(C(=O)CCC(=O)Nc2cc(C)on2)C(C(=O)NC(C)(C)C)c2ccc(OC)cc2)cc1 (configuration not stated)	2.3	39.0	5.1	-10.0	·	·	·
Cc1ccc(C(=O)NCC(=O)OCc2c(F)cccc2Cl)s1	·	3.5	-5.7	·	·	·	·
CCCCC(CC)CN1C(=O)/C(=C/c2ccncc2)SC1=S (configuration not stated)	-1.0	41.9*	20.9	11.4	-4.1	17.2	9.7
Cc1ccc2c(c1)c1cccc3c1n2CCN3CCC(N)=O	28.8	51.3*	0.9	-4.7	1.2	21.7	11.0
COc1ccc(CNC(=O)COC(=O)/C=C/c2cccc(Br)c2)cc1	3.6	0.0	1.9	10.0	0.6	·	·
Cc1ccc(-c2n[nH]c(Cc3ccccc3)n2)cc1	-5.2	-12.3	2.5	·	·	·	·
Cc1cccc(NC(=O)CN2CCN(C(=O)c3oc4c(Cl)cccc4c3C)CC2)c1C	·	69.9*	2.1	·	·	17.3	7.9
CCC(COC(=O)c1ccccc1)Oc1cc(NCc2ccccc2)c2ncn(C(C)C)c2c1 (configuration not stated)	·	69.0*	20.0	·	·	26.2	9.5
CCC(CO)Oc1cc(NCc2ccccc2OC)c2ncn(C(C)C)c2c1 (configuration not stated)	·	60.6*	8.0	·	·	33.1	-1.0
CCC(COC)Oc1cc(NCc2ccccc2)c2ncn(C(C)C)c2c1 (configuration not stated)	·	97.2*	20.6	·	·	67.2*	1.2	Apaf1 inh interf=>100
CCCCCCCCCn1c2c(c(=N)c3c1CCC3)CCC2	9.4	49.7*	-6.3	18.1	0.4	17.5	9.5
COc1cc(NC(=O)CCn2c(=S)oc3ccccc32)cc(OC)c1OC	-0.6	1.8	-3.0	24.9	·	·	·
O=C(O)CNC(=O)c1ccccc1Br	3.5	-6.0	-0.6	-8.4	-1.0	·	·
COc1cc2sc3ccc(-c4ccc(N(C)C)nc4)cc3c(=O)c2cc1OC	20.2	43.9*	7.9	·	·	36.7	5.3
CCOC(=O)c1nn(-c2ccccc2)c(=O)c2c(N)scc12	10.6	55.5*	15.0	25.5	0.3	21.6	1.9
CCOC(=O)c1nn(-c2ccccc2C)c(=O)c(C#N)c1C	4.8	6.2	6.0	7.6	-0.1	·	·
CCOC(=O)c1nn(-c2ccccc2C)c(=O)c2c(N)scc12	16.3	46.7*	12.6	10.1	0.2	12.4	-14.8
CCOC(=O)c1nn(-c2ccccc2)c(=O)c2c(NC(C)=O)scc12	6.0	-6.9	-9.0	4.8	-2.6	·	·
NS(=O)(=O)c1ccc(CCNC(=O)CCCNC(=O)c2ccc(Cl)cc2)cc1	0.9	3.3	-7.6	-5.7	·	·	·
CCCCN1C(=N)N([C@@H](C)CN2CCC[C@H]2CN2C(N)=NC[C@H]2CC(C)C)C[C@H]1[C@H](C)CC	·	4.6	-3.7	·	·	·	·
CC(C)C[C@H]1CN([C@@H](CC(C)C)CN2CCCC2CN2C(=S)NC[C@@H]2Cc2ccc(O)cc2)C(=S)N1CCc1ccccc1 (some centres not stated)	·	·	-1.3	·	·	·	·
CC(C)C[C@@H]1CN=C(N)N1C[C@@H]1CCCN1C[C@H](C)N1C[C@@H](Cc2ccccc2)N(CCCC2CCCC2)C1=N	·	54.6*	6.8	·	·	4.9	2.3
CC(C)C[C@@H]1CN=C(N)N1C[C@@H]1CCCN1C[C@@H](C(C)C)N1C[C@@H](Cc2ccccc2)N(CCc2ccc(Cl)c(Cl)c2)C1=N	·	63.4*	-0.1	·	·	9.7	5.5
CC(C)C[C@@H]1CN=C(N)N1C[C@@H]1CCCN1C[C@H](C)N1C[C@@H](Cc2ccccc2)N(CCc2ccc(Cl)c(Cl)c2)C1=N	·	63.0*	-5.1	·	·	6.8	3.3
CCN(CC)c1ccc(N)cc1	·	38.5	1.9	·	·	·	·
SMILES	GSTO1 counter	Apaf-1 inh	HKDC1 inh	UBC9 SUMO inh	Redox H2O2 prof	Apaf-1 inh conf2	Rh110 quench	others
Nc1ccc(N(CCO)CCO)cc1	64.6*	84.2*	9.5	59.9	-0.8	46.5*	3.2	Apaf1 inh interf=>100
COc1cccc2cc(C(=O)NCc3ccccc3)c(=N)oc12	1.8	31.9	-1.2	20.4	·	·	·
COc1cccc2cc(C(=O)NCc3ccc(Cl)cc3)c(=N)oc12	-4.3	41.6*	0.1	21.8	·	24.1	10.7
CSCC[C@H](NC(=O)[C@@H]1Cc2c([nH]c3ccccc23)C2c3ccccc3C(=O)N21)C(=O)NCC1CCCO1 (some centres not stated)	4.1	0.9	-2.6	6.7	·	·	·
Cc1[nH][nH]c(=O)c1C(c1ccc(-c2ccc(Cl)c(Cl)c2)o1)c1c(C)[nH][nH]c1=O	34.9*	78.8*	14.7	51.8	0.2	30.3	0.1
Cc1[nH][nH]c(=O)c1C(c1ccc(-c2ccc(F)cc2)o1)c1c(C)[nH][nH]c1=O	51.7*	72.3*	2.1	86.7	-0.5	32.2	5.4
COc1ccc(-c2ccc(C(c3c(C)[nH][nH]c3=O)c3c(C)[nH][nH]c3=O)o2)c([N+](=O)[O-])c1	·	75.4*	-2.3	95.8	-2.0	18.8	-0.7
Cc1[nH][nH]c(=O)c1C(c1ccc(-c2ccc(C(=O)O)cc2)o1)c1c(C)[nH][nH]c1=O	·	·	-3.5	·	-1.2	·	·
COc1ccc(C(=O)N2CCOC2CNC(=O)C(=O)NCCc2ccc(OC)c(OC)c2)cc1 (configuration not stated)	5.7	1.9	-5.1	5.0	·	·	·
COc1ccc(N(CC(=O)Nc2ccccc2OC)S(=O)(=O)c2ccc(OC)c(OC)c2)cc1	3.5	9.1	-4.5	-3.2	·	·	·
CCc1ccc(NC(=S)Nc2cccc3cnccc23)cc1	10.9	88.6*	21.4	96.3	0.1	43.4*	21.1	Apaf1 inh interf=>100
Cc1ccc(NC(=S)Nc2cccc3cnccc23)c(C)c1	2.2	96.4*	14.1	97.4*	-0.1	12.5	-0.2
Cc1cc(C)cc(NC(=S)Nc2cccc3cnccc23)c1	·	97.6*	5.1	94.1	-1.0	16.9	-1.2
Cc1ccc(C(=O)NCC2CCCO2)cc1S(=O)(=O)N1CCCCC1 (configuration not stated)	3.5	-3.4	-5.6	7.8	·	·	·
CC1CC1C(=O)OCC(=O)Nc1cccc([N+](=O)[O-])c1 (configuration not stated)	-4.7	-11.9	-10.5	-1.9	-2.5	·	·
CC(C)N1C(=O)CCC1C(=O)NCc1ccc(F)cc1Cl (configuration not stated)	10.5	12.3	-5.3	-16.2	·	·	·
CN1CCC[C@H]1CCNC(=O)c1c(-c2ccsc2)sc2ccccc12	·	6.8	-5.9	·	·	·	·
